Measurements taken from PubChem BioAssay.
Activity calls are given as the source filed them.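 The calls were made as follows, unless noted: active = visual image review flags a hit and inhibition of aggregation exceeds 20%; inconclusive = visual hit but inhibition at or below 20%; inactive = no hit on visual image review.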

Tests used:
[1] = inhibitors of TNFa-induced NFkB p65 translocation, primary screen, imaging, HUVEC, MLSMR starter and 10KST1 sets (AID 438;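 active = inhibition above 20% together with a positive visual image hit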;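 also: compound added about 3h40 before a 20 min TNFalpha stimulation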;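 as to inhibition: signal is the nuclear over cytoplasmic p65 intensity ratio per well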); conditions: HUVEC TNFa-induced p65 nuclear translocation; cell count: measured here: nuclei count (cytotoxicity indicator), at 2.08 µM; inhibition: at 2 µM, stronger effect = higher value, 0% TNFa-plus-vehicle, 100% no-TNFa wells
[2] = inhibitors of mutant huntingtin aggregation, primary screen, imaging, exon1htt(103Q)mCFP cells, high-content imaging (AID 483); conditions: exon1htt(103Q)mCFP cell line, aggregate imaging, at 2 µM; inhibition of aggregation: stronger effect = higher value; nuclei count: measured here: cell count, toxicity;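 also: compound exposure lasted 3 days before fixation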;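 as to nuclei count: percent of the per-plate median nuclei count of sample wells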
[3] = inhibitors of E-selectin induction by TNFa, primary screen, imaging, HUVEC, immunofluorescence, MLSMR starter and 10KST1 sets (AID 487;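 active = visually confirmed hit in the image check and inhibition above 20%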;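 as to inhibition: signal is fraction of cell area covered by stained E-selectin grains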;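 as to nuclei count: 100% = median nuclei count of all wells on the same plate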); conditions: HUVEC TNFalpha-induced E-selectin immunofluorescence imaging, at 2 µM; inhibition: stronger effect = higher value; nuclei count: measured here: cell number, toxicity
[4] = target: Voltage-gated potassium channel subunit beta-2 (Rattus norvegicus) (UniProt P62483); assay: KvBeta enzyme negative modulators, primary screen, biochemical, NADPH fluorescence (AID 622;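 active = fluorescence slope higher than the sample average by over 3 SD, cut at about -0.22 in these data, passing the limit was not always enough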;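 also: slope of raw intensity against log time taken from 70 to 1610 s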); conditions: recombinant KvBeta, 4-cyanobenzaldehyde reduction, at 10 µM, stronger effect = higher value
Sequence of Voltage-gated potassium channel subunit beta-2 (Rattus norvegicus) (P62483 whole entry, looked up): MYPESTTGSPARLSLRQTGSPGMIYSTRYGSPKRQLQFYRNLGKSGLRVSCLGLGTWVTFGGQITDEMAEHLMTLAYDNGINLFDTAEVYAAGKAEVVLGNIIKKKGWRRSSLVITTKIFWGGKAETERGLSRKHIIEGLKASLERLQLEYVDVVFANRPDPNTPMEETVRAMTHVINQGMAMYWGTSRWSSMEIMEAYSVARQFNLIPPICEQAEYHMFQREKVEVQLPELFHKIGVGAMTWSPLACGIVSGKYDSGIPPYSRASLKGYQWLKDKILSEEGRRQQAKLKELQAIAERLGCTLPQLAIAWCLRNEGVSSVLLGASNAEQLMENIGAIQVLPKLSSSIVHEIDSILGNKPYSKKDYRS

[5] = target: Voltage-gated potassium channel subunit beta-2 (Rattus norvegicus) (UniProt P62483); assay: KvBeta positive modulators, primary screen, biochemical, NADPH fluorescence (AID 623;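 active = NADPH fluorescence slope more negative than the mean of all samples by about 3 SD, 99.7% confidence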;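 also: fluorescence intensity change per second fitted from 20 to 320 s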); conditions: Recombinant KvBeta, NADPH fluorescence decrease slope, 10 min; at 10 µM; stronger effect = lower value
[6] = target: Muscarinic acetylcholine receptor M4 (Homo sapiens) (UniProt P08173); assay: compounds altering M4/GIRK thallium flux, either direction, primary screen, M4 allosteric agonist project, cell-based, HEK293 M4/GIRK, BTC-AM (AID 625;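 active = fluorescence slope after compound addition differing from the mean of all tested samples at 99.7% confidence, mostly higher but some lower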;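 also: thallium influx through GIRK channels coupled to M4 in HEK293 cells with BTC-AM dye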); conditions: at 10 µM, actives lie on both sides
Sequence of Muscarinic acetylcholine receptor M4 (Homo sapiens) (P08173 whole entry, looked up): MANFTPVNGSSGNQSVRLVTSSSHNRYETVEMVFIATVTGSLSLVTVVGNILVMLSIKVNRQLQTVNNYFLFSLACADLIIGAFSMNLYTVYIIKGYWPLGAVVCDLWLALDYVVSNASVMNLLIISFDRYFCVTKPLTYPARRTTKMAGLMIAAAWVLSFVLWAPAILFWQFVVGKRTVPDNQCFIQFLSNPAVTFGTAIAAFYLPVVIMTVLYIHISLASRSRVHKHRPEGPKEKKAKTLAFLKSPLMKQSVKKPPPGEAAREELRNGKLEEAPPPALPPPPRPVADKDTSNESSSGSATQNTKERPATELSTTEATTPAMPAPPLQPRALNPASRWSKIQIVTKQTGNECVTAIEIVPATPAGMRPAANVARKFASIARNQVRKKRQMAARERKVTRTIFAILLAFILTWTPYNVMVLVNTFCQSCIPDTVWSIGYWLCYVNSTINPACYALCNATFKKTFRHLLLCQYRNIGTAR
Procedure, shortened: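 Material: HEK293 cells with M4 receptor and GIRK channels; Times: cells overnight at 37 °C, BTC-AM loading 1 h, reads 2 min total; Technique: kinetic BTC-AM fluorescence sampled at 1 Hz, 10 s pre-addition baseline; Read-out basis: slope over 15–24 s of trace normalized to starting intensity; Controls: carbachol positive, DMSO negative.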

[7] = inhibitors of Sendai virus-induced IRF3 signaling, primary screen, TLR/RLR signaling modifier project, cell-based, Sendai virus stimulus, luciferase, 10K MLSCN set (AID 602276;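 active = inhibition at or above 50% at 10 µM; inactive = inhibition below 50%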;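 also: firefly luciferase from ISG56 promoter only with Renilla not read in this screen; 0% = Sendai virus plus DMSO and 100% = medium plus DMSO without virus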); conditions: HEK293 RL24 IRF3 luciferase reporter, at 10 µM, stronger effect = higher value
[8] = inhibitors of poly I:C-induced TLR3 signaling, primary screen, cell-based, poly I:C stimulus, luciferase, 10K MLSCN set (AID 602277;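 active = inhibition of the reporter signal at or above 50%; inactive = inhibition below 50%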); conditions: HEK293-TLR3 RL24 IRF3 luciferase reporter, at 10 µM, stronger effect = higher value

Compound | cell count [1] | inhibition [1] | inhibition of aggregation [2] | nuclei count [2] | inhibition [3] | nuclei count [3] | fluorescence slope [4] | NADPH fluorescence slope [5] | fluorescence slope [6] | inhibition [7] | inhibition [8]
Cc1cc(NC(=O)Cn2cnc3c2c(=O)n(C)c(=O)n3C)n(-c2ccccc2)n1 | 580 | -38.9% (inactive) | 1.1% (inactive) | 99.2% | 22.7% (inactive) | 68.4% | -0.33 (inactive) | -8.3e-05 (inactive) | 0.00675 (inactive) | 13.4% (inactive) | 17% (inactive)
O=C1CSC(c2cccc(F)c2)N1c1ccccc1F (stereo not drawn) | 650 | -15.7% (inactive) | 36.5% (inactive) | 118% | -120% (inactive) | 100% | -0.614 (inactive) | 6.1e-06 (inactive) | 0.00376 (inactive) | 15% (inactive) | 18.1% (inactive)
CCCCCCNC(=O)Cc1c(O)c2ccccc2[nH]c1=O | 342 | 3.2% (inactive) | -12.8% (inactive) | 122% | 20.8% (inactive) | 103% | -0.354 (inactive) | -5.1e-05 (inactive) | 0.0051 (inactive) | 9.96% (inactive) | 16.8% (inactive)
CC1CC(C)CN(CCCNC(=O)COc2cc(=O)n(C)c3ccccc23)C1 (stereo not drawn) | 347 | 3.3% (inactive) | -17.3% (inactive) | 99% | -10.4% (inactive) | 122% | -0.408 (inactive) | -7e-05 (inactive) | 0.00505 (inactive) | 11.3% (inactive) | 36.3% (inactive)
CCn1c(CNc2ccc(C)cc2)nnc1SCC(=O)NCc1ccccc1 | 648 | 13.4% (inactive) | 5.4% (inactive) | 81.4% | -45% (inactive) | 115% | -0.486 (inactive) | 0.000173 (inactive) | 0.00606 (inactive) | -9.51% (inactive) | -4.1% (inactive)
O=C(CSc1nnc2scc(-c3ccccc3)n12)N1CCN(Cc2ccccc2)CC1 | 703 | -24.5% (inactive) | 6.5% (inactive) | 110% | 19.1% (inactive) | 91.4% | -0.5 (inactive) | 2.7e-06 (inactive) | 0.00675 (inactive) | 6.37% (inactive) | 7.98% (inactive)
Cc1c(/C(O)=C2/C(=O)C(=O)N(CCN3CCOCC3)C2c2cccs2)cnn1-c1ccccc1 (stereo not drawn) | 566 | 13.4% (inactive) | -5% (inactive) | 103% | 21.8% (inactive) | 97.7% | -0.502 (inactive) | -0.000209 (inactive) | 0.00361 (inactive) | 2.43% (inactive) | 21.8% (inactive)
CC(C)(C)NC(=O)C(c1ccco1)N(C(=O)Cn1nnc(-c2ccc(F)cc2)n1)c1ccccc1 (stereo not drawn) | 422 | 9.2% (inactive) | -1.8% (inactive) | 99.8% | -146% (inactive) | 122% | -0.551 (inactive) | 8.1e-06 (inactive) | 0.00525 (inactive) | 15.8% (inactive) | 26.6% (inactive)
Nc1nc(SCCOc2ccccc2)n[nH]1 | 256 | -3% (inactive) | 18.6% (inactive) | 76.7% | -41.8% (inactive) | 105% | -0.571 (inactive) | -1.8e-05 (inactive) | 0.00618 (inactive) | 4.33% (inactive) | 3.33% (inactive)
COc1cccc(CC(NC(C)=O)C(=O)NC2CCN(c3c4c(nc5ncnn35)CCC4)CC2)c1 (stereo not drawn) | 767 | -6.8% (inactive) | -4.2% (inactive) | 114% | -37.8% (inactive) | 140% | -0.464 (inactive) | -5.8e-05 (inactive) | 0.00506 (inactive) | 17.1% (inactive) | 22.9% (inactive)
Nc1nonc1-c1noc(-c2ccccc2Br)n1 | 384 | -1.6% (inactive) | -6.3% (inactive) | 63% | -23.9% (inactive) | 112% | -0.252 (inactive) | -2.2e-05 (inactive) | 0.00797 (inactive) | 5.89% (inactive) | -26.2% (inactive)
CN(CC(O)COCc1cccs1)C1CCCCC1 (stereo not drawn) | 305 | 10.6% (inactive) | 1.5% (inactive) | 95.2% | -5.5% (inactive) | 105% | -0.448 (inactive) | -4.5e-05 (inactive) | 0.00729 (inactive) | 11.7% (inactive) | 17.5% (inactive)
CCOC(=O)C1CCCN(C(=O)CNS(=O)(=O)c2ccc(Br)s2)C1 (stereo not drawn) | 232 | 3.3% (inactive) | -8.6% (inactive) | 108% | -33.6% (inactive) | 113% | -0.437 (inactive) | -5.6e-05 (inactive) | 0.00599 (inactive) | 11.6% (inactive) | 8.54% (inactive)
CCOc1ccc(OCc2ccc(C(=O)Nc3cccc(C)n3)o2)cc1 | 731 | -4.2% (inactive) | -3.4% (inactive) | 114% | -43.1% (inactive) | 117% | -0.557 (inactive) | -6.3e-05 (inactive) | 0.00558 (inactive) | -27% (inactive) | -74% (inactive)
COc1cccc(NC(=O)Nc2cccs2)c1 | 355 | -1.5% (inactive) | -5.7% (inactive) | 93.5% | 9.9% (inactive) | 115% | -0.483 (inactive) | 0.00014 (inactive) | 0.00925 (active) | -20.2% (inactive) | -76.7% (inactive)
O=C(O)C1CSC2c3ccccc3C(=O)N12 (stereo not drawn) | 729 | -4.7% (inactive) | -3.2% (inactive) | 96.3% | -66.8% (inactive) | 107% | -0.577 (inactive) | -6.7e-06 (inactive) | 0.00676 (inactive) | 11.2% (inactive) | 19% (inactive)
O=C(OCc1nnc(-c2ccccc2)o1)C1=COCCO1 | 462 | 0% (inactive) | 5.5% (inactive) | 71.7% | -58.4% (inactive) | 110% | -0.432 (inactive) | -1.1e-05 (inactive) | 0.00605 (inactive) | -2.24% (inactive) | -6.55% (inactive)
S=c1nc(C2CC2)[nH]c2ccccc12 | 469 | 0.8% (inactive) | -8.3% (inactive) | 106% | -99% (inactive) | 118% | -0.49 (inactive) | -4.4e-05 (inactive) | 0.0139 (active) | 19% (inactive) | 20.9% (inactive)
CC1(C)Cc2noc(N)c2C(C)(C)N1OC(=O)c1ccco1 | 295 | -6.6% (inactive) | 21.5% (inactive) | 87.2% | -89.1% (inactive) | 88.4% | -0.474 (inactive) | 2.9e-05 (inactive) | 0.00628 (inactive) | 16.2% (inactive) | 23.5% (inactive)
Cc1cccc(NC(=O)CCn2ccnc2C)c1 | 628 | 1.2% (inactive) | -6.6% (inactive) | 96.8% | -65.9% (inactive) | 93% | -0.574 (inactive) | -5e-05 (inactive) | 0.00688 (inactive) | 10.5% (inactive) | 8.13% (inactive)
CCn1c(SCC(=O)NCCc2ccc(Cl)cc2)nnc1-c1cccs1 | 616 | 6.9% (inactive) | 25.3% (inactive) | 69.4% | -11.2% (inactive) | 106% | -0.572 (inactive) | -5e-05 (inactive) | 0.00799 (inactive) | -15.7% (inactive) | -13.3% (inactive)
Cn1cnnc1SCC(=O)Nc1sc2c(c1C#N)CCCCC2 | 564 | -29.4% (inactive) | 2.6% (inactive) | 80.6% | -29.2% (inactive) | 108% | -0.499 (inactive) | 0.000104 (inactive) | 0.00534 (inactive) | -24.5% (inactive) | -31.5% (inactive)
CC(C)OP(=O)(c1ccc(N(C)C)cc1)C(O)c1ccccc1F (stereo not drawn) | 720 | -7.2% (inactive) | 12.5% (inactive) | 117% | -14.7% (inactive) | 117% | -0.541 (inactive) | -5.1e-05 (inactive) | 0.00489 (inactive) | 11.8% (inactive) | 22.5% (inactive)
CC1CCN(S(=O)(=O)c2ccc(S(=O)(=O)NCC(=O)C(C)(C)C)cc2)CC1 | 528 | -14.7% (inactive) | -10.2% (inactive) | 113% | -189% (inactive) | 166% | -0.571 (inactive) | -7.1e-05 (inactive) | 0.00717 (inactive) | 0.588% (inactive) | 9.79% (inactive)
COc1ccccc1NC(=O)C(O)C(O)C(=O)Nc1ccccc1OC (stereo not drawn) | 350 | 8.6% (inactive) | 2.9% (inactive) | 84.5% | -101% (inactive) | 101% | -0.351 (inactive) | -4.1e-05 (inactive) | 0.00694 (inactive) | -7.84% (inactive) | -0.666% (inactive)
CC(=O)Nc1ccc(NC(=O)c2ccccc2F)cc1 | 345 | -4.6% (inactive) | 1.3% (inactive) | 102% | -14.4% (inactive) | 116% | -0.556 (inactive) | -1.7e-05 (inactive) | 0.00528 (inactive) | -10.5% (inactive) | -55% (inactive)
CC1(C)CC(=O)c2cc(OCC(=O)N3CCN(c4ccccc4F)CC3)ccc2O1 | 550 | -19.1% (inactive) | -3.9% (inactive) | 94.6% | -101% (inactive) | 118% | -0.288 (inactive) | -5.4e-06 (inactive) | 0.00419 (inactive) | 19.9% (inactive) | 0.776% (inactive)
COc1ccc(-n2c(SCC(=O)Nc3ccc(C(=O)O)cc3)nnc2-c2cccs2)cc1 | 443 | 2.8% (inactive) | -7.1% (inactive) | 91.6% | -43.4% (inactive) | 150% | -0.451 (inactive) | -0.000238 (inactive) | 0.00524 (inactive) | 0.267% (inactive) | 6.83% (inactive)
